Many of the other results were omitted from the sample, so hits are more common in it than they were.
T cruzi growth-1: inhibitors of T. cruzi proliferation; T. cruzi beta-gal in NIH3T3, GalScreen luminescence, 90 h; inhibition, % at 8.34 µM; 5.9% of 77,000 active;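 active = mean inhibition above about 93%, with at least 55% of replicates each passing it, limit read from the data, passing the limit was not always enough; inconclusive = only one of those two conditions holds; inactive = neither condition holds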
IDH1 R132H inh: IDH1 R132H (human) inhibition; O75874; IDH1 R132H reductase, diaphorase/resazurin fluorescence, 60 min; inhibition, % at 10 µM; 0.18% of 70,000 active; in the data active = inhibition above about 34%; inconclusive = no clear call, values can overlap the other calls; inactive = below about 11%
KDM4C inh: blocks human GASC-1 (KDM4C) demethylase activity. Q9H3R0. 0.15% of 96,000 active. inhibition, % at 12.5 µM. AID 720574. GST-KDM4C 2-372, H3K9me3 peptide, LANCE TR-FRET;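 active = mean replicate inhibition above about 25%, with at least 55% of replicates also reaching it, limit read from the data, passing the limit was not always enough; inconclusive = only one of those two conditions met; inactive = neither condition met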
Target sequence (Q9H3R0 2-372 limits assumed): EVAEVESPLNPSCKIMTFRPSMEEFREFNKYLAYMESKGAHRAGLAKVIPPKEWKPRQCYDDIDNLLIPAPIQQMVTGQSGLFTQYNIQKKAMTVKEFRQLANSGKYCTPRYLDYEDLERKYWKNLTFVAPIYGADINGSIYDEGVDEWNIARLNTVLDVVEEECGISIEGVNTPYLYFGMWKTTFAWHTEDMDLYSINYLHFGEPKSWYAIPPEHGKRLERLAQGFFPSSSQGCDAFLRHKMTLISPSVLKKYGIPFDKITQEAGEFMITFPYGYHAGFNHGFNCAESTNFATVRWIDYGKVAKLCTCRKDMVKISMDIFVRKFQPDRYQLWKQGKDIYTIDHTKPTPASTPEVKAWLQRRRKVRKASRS
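Test system: N-terminal GST-fused human GASC-1 (KDM4C) fragment, residues 2-372; quantity: GASC-1 enzyme at 10 nM final in reaction; dosing: single dose; schedule: 30 min demethylation and 1 h detection at room temperature; signal: LANCE TR-FRET, excitation 340 nm, emissions 618 and 671 nm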
T cruzi growth-2: Trypanosoma cruzi proliferation inhibition; T. cruzi beta-gal in NIH3T3, GalScreen luminescence, 90 h; 72% of 5,600 active; inhibition, % at 8.35 µM; shares compounds with T cruzi growth-1;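 active = mean replicate inhibition above about 95% and at least 55% of replicates individually reaching it, limit read from the data; inconclusive = only one of the two criteria is met; inactive = neither criterion is met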
T cruzi growth-3: Trypanosoma cruzi proliferation inhibition; 21% of 5,600 active; AID 651740; T. cruzi beta-gal in NIH3T3, GalScreen luminescence, 90 h; inhibition, % at 2.09 µM; shares compounds with T cruzi growth-1;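 active = mean inhibition above about 95%, with at least 55% of replicates also reaching it, limit read from the data; inconclusive = meets just one of the two conditions; inactive = meets neither condition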
NIH3T3 tox: kills mouse NIH/3T3 fibroblasts; shares compounds with T cruzi growth-1; NIH/3T3 viability, CellTiter-Glo ATP luminescence, 90 h; cytotoxicity (signal decrease), % at 8.35 µM; 14% of 5,600 active; AID 651742;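 active = mean signal decrease across replicates above about 35% based on untreated-well scatter, with enough replicates individually passing, limit read from the data; inconclusive = no rule stated though some were filed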
NIH3T3 tox 2: NIH/3T3 (mouse) viability loss. inhibition, % at 24.9 µM. shares compounds with T cruzi growth-1. NIH/3T3 viability, CellTiter-Glo ATP luminescence, 90 h. 56% of 5,600 active;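 active = mean loss of cell viability signal at or above a set limit, and enough replicates individually reaching it; inconclusive = meets only the mean limit or only the replicate share; inactive = meets neither condition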
Numbers stand for hits; n = inactive; u = inconclusive; x = not tested or not shown; ! = not active in a repeat.

SMILES | T cruzi growth-1 | IDH1 R132H inh | KDM4C inh | T cruzi growth-2 | T cruzi growth-3 | NIH3T3 tox | NIH3T3 tox 2
C[C@@H]1CCCCO[C@H](CN(C)C(=O)Nc2ccc(C(F)(F)F)cc2)[C@H](C)CN([C@@H](C)CO)C(=O)c2cc(NS(=O)(=O)c3ccccc3)ccc2O1 | n | n | n | x | x | x | x
C[C@@H]1CN([C@H](C)CO)S(=O)(=O)c2ccc(-c3cccc(F)c3)cc2O[C@@H]1CN(C)S(=O)(=O)c1ccc(F)cc1 | 98 | x | n | 100 | n | 47 | 47
O=C(c1cccc(F)c1)N1CCCCN2[C@H](CO)[C@H](c3ccc(-c4cncnc4)cc3)[C@@H]2C1 | n | x | n | x | x | x | x
C[C@H]1CN([C@@H](C)CO)C(=O)c2cc(NC(=O)Nc3cccc4ccccc34)ccc2O[C@H]1CN(C)Cc1ccc(Cl)c(Cl)c1 | u | n | n | 96 | n | n | n
C[C@@H]1CN([C@@H](C)CO)C(=O)c2cccc(NC(=O)Nc3ccc4c(c3)OCO4)c2O[C@@H]1CN(C)C(=O)Nc1ccc2c(c1)OCO2 | n | x | n | x | x | x | x
C[C@@H]1CN([C@@H](C)CO)C(=O)c2cc(NC(=O)C3CCCCC3)ccc2O[C@@H](C)CCCCO[C@@H]1CN(C)C(=O)C1CCCCC1 | n | n | n | x | x | x | x
N#C[C@H]1[C@H](c2ccc(-c3ccccc3F)cc2)[C@H](CO)N1C(=O)C1CC1 | n | x | n | x | x | x | x
Cc1noc(C)c1NC(=O)Nc1ccc2c(c1)C(=O)N([C@@H](C)CO)C[C@@H](C)[C@H](CN(C)S(=O)(=O)c1ccc(Cl)cc1)O2 | n | n | n | x | x | x | x
CC(C)NC(=O)N(C)C[C@H]1Oc2c(NC(=O)c3ccc(-c4nccs4)cc3)cccc2C(=O)N([C@H](C)CO)C[C@@H]1C | n | x | n | x | x | x | x
Cc1ccc(S(=O)(=O)Nc2nc(C)cc(N3N=N3)n2)cc1 | x | n | x | x | x | x | x
COc1ccccc1C#Cc1ccc2c(c1)[C@@H]1[C@@H](CCN1C(=O)c1ccccc1)[C@H](CO)N2 | x | x | n | x | x | x | x
C[C@@H](NC(=O)[C@@H]1[C@@H](CO)[C@@H]2Cn3c(cccc3=O)[C@H]1N2CCC(F)(F)F)c1ccccc1 | n | x | n | x | x | x | x
C[C@@H]1CN([C@@H](C)CO)C(=O)Cc2cc(NC(=O)Cc3ccccc3)ccc2O[C@H]1CN(C)Cc1ccc2c(c1)OCO2 | n | n | n | x | x | x | x
O=C(Nc1ccc(-c2ccccc2)cc1)[C@@H]1[C@@H](CO)[C@@H]2Cn3c(cccc3=O)[C@@H]2N1CC1CCCCC1 | u | x | n | u | 105 | n | 104
CCc1cnc(N2[C@H](C#N)[C@H](c3ccc(C#Cc4ccccc4F)cc3)[C@H]2CO)s1 | 100 | x | n | n | 106 | n | 95
C[C@@H]1CCCCO[C@@H](CN(C)C(=O)Nc2ccc(C(F)(F)F)cc2)[C@H](C)CN([C@H](C)CO)C(=O)c2cc(NC(=O)NC3CCCCC3)ccc2O1 | 117.2 | n | n | 103.8 | 108.8 | n | n
CC(C)CC#Cc1ccc2c(c1)O[C@@H](CN(C)Cc1ccccc1)[C@H](C)CN([C@@H](C)CO)S2(=O)=O | 124.6 | n | n | 105.6 | u | 48.7 | 104.1
C[C@@H]1CN([C@@H](C)CO)S(=O)(=O)c2ccc(C3=CCCCC3)cc2O[C@H]1CN(C)C(=O)C1CCOCC1 | x | x | n | x | x | x | x
C[C@H](CO)N1C[C@H](C)[C@H](CN(C)C(=O)C2CCCCC2)OCCCC[C@H](C)Oc2ccc(N(C)C)cc2C1=O | 100 | n | n | n | n | n | n
C[C@@H]1CCCCO[C@H](CN(C)C(=O)Nc2ccc3c(c2)OCO3)[C@H](C)CN([C@H](C)CO)C(=O)c2cc(NC(=O)CCCN(C)C)ccc2O1 | 104 | x | n | n | n | n | n
O=C(C[C@H]1C[C@@H]2c3cc(NS(=O)(=O)c4ccc(F)cc4)ccc3O[C@@H]2[C@H](CO)O1)NCc1ccc(Oc2ccccc2)cc1 | 118 | n | n | 97 | n | n | 79
C[C@@H]1CCCCO[C@H](CN(C)C(=O)Nc2ccccc2)[C@@H](C)CN([C@@H](C)CO)C(=O)c2cc(NS(=O)(=O)c3ccc(Cl)cc3)ccc2O1 | n | x | n | x | x | x | x
CCCNC(=O)C[C@@H]1CC[C@H]2[C@@H](COc3ccc(NC(=O)c4cc(F)cc(F)c4)cc3C(=O)N2C)O1 | n | x | n | x | x | x | x
O=C(N[C@@H]1CC[C@@H](CC(=O)N2CCOCC2)O[C@@H]1CO)c1ccc2c(c1)OCO2 | n | n | n | x | x | x | x
CS(=O)(=O)N1CC(=O)N2[C@H](C1)[C@@H](c1ccc(C#Cc3ccc(F)cc3)cc1)[C@@H]2CO | x | x | n | x | x | x | x
SMILES | T cruzi growth-1 | IDH1 R132H inh | KDM4C inh | T cruzi growth-2 | T cruzi growth-3 | NIH3T3 tox | NIH3T3 tox 2
Cc1ccccc1-c1ccc([C@H]2[C@H](CO)N3CCCCN(C(=O)Nc4ccccc4)C[C@@H]23)cc1 | n | x | n | x | x | x | x
COc1ccc(S(=O)(=O)N(C)C[C@@H]2Oc3cc(C4=CCCC4)ccc3S(=O)(=O)N([C@H](C)CO)C[C@H]2C)cc1 | n | n | n | x | x | x | x
CCCC#Cc1ccc([C@H]2[C@H](CO)N3CCCCN(CC4CCOCC4)C[C@@H]23)cc1 | 129 | x | n | n | n | n | 77
C[C@H](CO)N1C[C@H](C)[C@@H](CN(C)S(=O)(=O)c2ccccc2)OCCCC[C@H](C)Oc2ccc(NC(=O)Cc3ccccc3)cc2C1=O | x | x | n | x | x | x | x
C[C@@H]1CN([C@H](C)CO)C(=O)Cc2cc(NC(=O)Nc3ccc(C(F)(F)F)cc3)ccc2O[C@H]1CN(C)CC1CCCCC1 | n | n | n | x | x | x | x
C[C@@H]1CN([C@@H](C)CO)S(=O)(=O)c2ccc(-c3cccc(C#N)c3)cc2O[C@@H]1CN(C)C(=O)c1ccc(F)cc1 | 109! | x | n | 97 | n | u | 73
C[C@H](CO)N1C[C@H](C)[C@H](CN(C)C(=O)Nc2cccc3ccccc23)OCCCC[C@H](C)Oc2ccc(NC(=O)Nc3ccc(F)cc3)cc2C1=O | u | n | n | 101 | n | n | n
C[C@@H]1CCCCO[C@@H](CN(C)S(=O)(=O)c2ccc(Cl)cc2)[C@H](C)CN([C@@H](C)CO)C(=O)c2cc(NC(=O)C3CCCCC3)ccc2O1 | 106 | n | n | 105 | n | n | 42
COc1ccc2c3c([nH]c2c1)[C@@H](CO)N(C(=O)c1cccnc1)CC31CCN(C(=O)CN(C)C)CC1 | x | x | n | x | x | x | x
CC(=O)Nc1ccc(C(=O)CSc2nnc(-c3ccncc3)o2)cc1 | x | n | x | x | x | x | x
CCCNC(=O)Nc1ccc2c(c1)OC[C@@H](C)N(C(=O)CC)C[C@H](C)[C@@H](OC)CN(C)C2=O | n | n | n | x | x | x | x
C[C@@H]1CCCCO[C@H](CN(C)S(=O)(=O)c2ccc(Cl)cc2)[C@H](C)CN([C@@H](C)CO)C(=O)c2cc(NC(=O)Nc3cccc4ccccc34)ccc2O1 | 101 | n | n | 109 | 104 | n | n
C/C=C/c1cnc2c(c1)C(=O)N([C@H](C)CO)C[C@H](C)[C@H](CN(C)C(=O)Nc1ccccc1F)O2 | n | n | n | x | x | x | x
C[C@@H]1CN([C@H](C)CO)C(=O)c2cc(C#CC3CCCCC3)cnc2O[C@H]1CN(C)S(=O)(=O)c1cccc(F)c1 | x | n | n | x | x | x | x
O=C(C[C@H]1CC[C@@H]2[C@H](COC[C@H](O)CN2C(=O)Nc2ccc(C(F)(F)F)cc2)O1)NC1Cc2ccccc2C1 | n | x | n | x | x | x | x

Assay outcomes from PubChem BioAssay.
